Assay results from ChEMBL document CHEMBL3739259, “Defining Key Structural Determinants for the Pro-osteogenic Activity of Flavonoids” (J Nat Prod, 2015).
Active and inactive are the calls of the source. No cut-off for these calls is given here.

Columns and labels:
[1] = tested on: MSC; experiment: (§1) Induction of osteogenic differentiation in human MSC assessed as increase in ALP activity at 10 uM using p-NPP as substrate after 9 days by colorimetric method relative to control; format: functional
Outline: (§2)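 ALP read on day 9 in passage-3 bone-marrow hMSCs cultured at high density in Os.D medium. Compound (1, 5 or 10 μM, 0.1% v/v DMSO final) was re-applied on days 0, 3 and 6. Colorimetric p-nitrophenyl phosphate method, normalised to time and cell number (pNP/min/20,000 cells). Expressed as % of untreated control; three independent triplicate experiments; one-way ANOVA versus vehicle.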

[2] = tested on: MSC; experiment: (§3) Induction of osteogenic differentiation in human MSC assessed as increase in ALP activity at 5 uM using p-NPP as substrate after 9 days by colorimetric method relative to control; format: functional; outline: as §2
[3] = tested on: MSC; experiment: Induction of osteogenic differentiation in human MSC assessed as increase in ALP activity at 1 uM using p-NPP as substrate after 9 days by colorimetric method relative to control; format: functional; outline: as §2
[4] = Cytotoxicity against human MSC assessed as cell viability at 1 uM treated for 6 days measured on day 7 by alamar blue assay (reference value: 96 to 101%); settings: MSC cells, read-out: Activity
[5] = Cytotoxicity against human MSC assessed as cell viability at 10 uM treated for 3 days measured on day 4 by alamar blue assay (reference value: 97 to 100%); settings: MSC cells, read-out: Activity
[6] = Cytotoxicity against human MSC assessed as cell viability at 5 uM measured on day 1 by alamar blue assay (reference value: 97 to 101%); settings: MSC cells, read-out: Activity
[7] = Cytotoxicity against human MSC assessed as cell viability at 10 uM measured on day 1 by alamar blue assay (reference value: 97 to 101%); settings: MSC cells, read-out: Activity
[8] = Cytotoxicity against human MSC assessed as cell viability at 1 uM treated for 3 days measured on day 4 by alamar blue assay (reference value: 97 to 100%); settings: MSC cells, read-out: Activity
[9] = Cytotoxicity against human MSC assessed as cell viability at 5 uM treated for 3 days measured on day 4 by alamar blue assay (reference value: 97 to 100%); settings: MSC cells, read-out: Activity
[10] = Cytotoxicity against human MSC assessed as cell viability at 10 uM treated for 6 days measured on day 7 by alamar blue assay (reference value: 96 to 101%); settings: MSC cells, read-out: Activity
[11] = Cytotoxicity against human MSC assessed as cell viability at 1 uM measured on day 1 by alamar blue assay (reference value: 97 to 101%); settings: MSC cells, read-out: Activity
[12] = Cytotoxicity against human MSC assessed as cell viability at 5 uM treated for 6 days measured on day 7 by alamar blue assay (reference value: 96 to 101%); settings: MSC cells, read-out: Activity
[13] = Cytotoxicity against human MSC assessed as decrease in cell number at 1 to 10 uM after 9 days by methylene blue staining based microscopy relative to control; settings: 216 h
Outline: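 Passage-3 bone-marrow hMSCs, high density in Os.D medium, dosed with 1, 5 or 10 μM compound (0.1% v/v DMSO final) on days 0, 3 and 6 with medium changes. Cell number measured on day 9 by methylene blue proliferation assay. Expressed as % of untreated control; three independent triplicate experiments, mean ± SEM, one-way ANOVA versus vehicle.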

[14] = Decrease in ALP activity in human MSC using p-NPP as substrate at 5 uM after 9 days by colorimetric method relative to control; format: functional; design: Activity: scale not given: the % may be the effect or the level left; outline: as §2
[15] = as §1; format: functional; outline: as §2
[16] = as §3; format: functional; outline: as §2

| Structure (SMILES) | Activity [1] | Activity [2] | Activity [3] | viability at 144 h, 1 µM [4] [%] | viability at 72 h, 10 µM [5] [%] | viability at 1 day, 5 µM [6] [%] | viability at 1 day, 10 µM [7] [%] | viability at 72 h, 1 µM [8] [%] | viability at 72 h, 5 µM [9] [%] | viability at 144 h, 10 µM [10] [%] | viability at 1 day, 1 µM [11] [%] | viability at 144 h, 5 µM [12] [%] | fold change (FC) [13] | Activity [13] | Activity [14] [%] | Activity [15] [%] | fold change (FC) [15] | fold change (FC) [16] |
| --- | --- | --- | --- | --- | --- | --- | --- | --- | --- | --- | --- | --- | --- | --- | --- | --- | --- | --- |
| COc1cc([C@@H]2CC(=O)c3c(O)cc(O)cc3O2)ccc1O | inactive | inactive | inactive |  |  |  |  |  |  |  |  |  |  |  |  |  |  |  |
| COc1ccc(-c2cc(=O)c3c(O)cc(O)cc3o2)cc1O | inactive | inactive | inactive |  |  |  |  |  |  |  |  |  |  |  |  |  |  |  |
| O=C1c2c(O)cc(O)cc2O[C@H](c2ccc(O)c(O)c2)[C@H]1O [(+)-TAXIFOLIN] | inactive | inactive | inactive | 98 | 92 | 101 | 102 | 92 | 92 | 101 | 103 | 98 |  |  |  |  |  |  |
| Oc1cc(O)c2c(c1)O[C@H](c1ccc(O)c(O)c1)[C@H](O)C2 [(-)-EPICATECHIN] | inactive | inactive | inactive | 96 | 94 | 90 | 84 | 98 | 95 | 98 | 92 | 98 | 0.43 |  |  |  |  |  |
| O=c1cc(-c2ccc(O)cc2)oc2cc(O)cc(O)c12 [APIGENIN] | inactive | inactive | inactive | 96 | 98 | 102 | 98 | 101 | 99 | 94 | 98 | 97 |  | Toxic |  |  |  |  |
| Oc1cc(O)c2c(c1)O[C@H](c1ccc(O)c(O)c1)[C@@H](O)C2 [CIANIDANOL] | inactive | inactive | inactive | 97 | 93 | 104 | 104 | 94 | 92 | 98 | 105 | 98 |  |  |  |  |  |  |
| O=C1C[C@@H](c2ccc(O)c(O)c2)Oc2cc(O)cc(O)c21 [ERIODICTYOL] |  | inactive | inactive | 101 | 102 | 98 | 99 | 103 | 102 | 101 | 102 | 102 |  |  | 98 | 111 |  |  |
| O=c1c(O)c(-c2ccc(O)c(O)c2)oc2cc(O)ccc12 [FISETIN] |  |  | inactive | 98 | 95 | 98 | 86 | 96 | 97 | 96 | 98 | 97 |  | Toxic |  |  | 1.32 | 1.52 |
